Laboratory results published in ChEMBL document CHEMBL3853326, “Proteolytically Stable Foldamer Mimics of Host-Defense Peptides with Protective Activities in a Murine Model of Bacterial Infection” (J Med Chem, 2016).
≈ marks a conversion by molar mass, not a printed value. Calls of active or inactive are those of the source.

Legend:
[1] = Drug uptake in BALB/c mouse kidney cortex at 100 ug/ml, iv after 4 to 48 hrs by high resolution beta radiometric imaging analysis; format: ADME, organism-based; details: in vivo
In short: (§1)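 BALB/c mice got 100 μg (5 μCi) tritiated compound iv in PBS. At 4, 30 and 48 h the mice were anaesthetised with halothane and frozen in isopentane/dry ice at −80 °C. Whole-body sagittal cryosections (20 μm, cut at −25 °C) were exposed 40 h on a β-imager. Counts per mm2 were read by image analysis, with a muscle-area detection threshold. Values are mean ± SD of 2–6 determinations.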

[2] = Selectivity ratio of LC50 for mouse RAW 264.7 cells to ratio of EC50 for germinating spore form of Bacillus anthracis 9602P; format: ADME; details: RAW264.7 cells, read-out: Selectivity Index
[3] = Drug uptake in BALB/c mouse kidney at 100ug, iv through bolus administration after 30 hrs by RP-HPLC analysis; format: ADME, organism-based; details: in vivo
In short: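 Kidneys were taken 4 and 30 h after iv tritiated compound and homogenised in 1 N HCl. Homogenates were extracted with methanol/0.1% TFA (4:1), lyophilised 48 h and resuspended in water. Samples ran on C18 RP-HPLC with UV (224, 254 nm) and radioactivity detection. Elution was 10 min isocratic at 20% B, then 20–100% B over 15 min (B: acetonitrile, 0.1% TFA).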

[4] = Selectivity index, ratio of HD100 for sheep RBC to MIC for Escherichia coli ATCC 25922
[5] = Cytotoxicity against mouse RAW264.7 cells assessed as reduction in cell viability after 4 hrs by MTT assay; format: toxicity; details: read-out: LC50
In short: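 RAW 264.7 murine macrophages (2 × 10^5 cells per well) were incubated with increasing compound concentrations for 4 h. Viability was read by MTT assay. The dose causing 50% cell lethality was reported as mean ± SEM, n = 3.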

[6] = Selectivity index, ratio of HD100 for sheep RBC to MIC for Staphylococcus aureus ATCC 25923
[7] = Drug excretion in BALB/c mouse urine at 20 ug/ml, administered intranasally after 6 hrs by high resolution beta radiometric imaging analysis; format: ADME; details: in vivo, inhaled_or_intranasal
[8] = Tmax in BALB/c mouse at 100ug, iv as bolus administration by liquid scintillation counting; format: ADME, organism-based; details: in vivo
In short: (§2)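 Conscious BALB/c mice got one iv bolus of [3H]-labelled oligourea (0.5 × 10^6 cpm per 100 μg, 5.8 × 10−2 μmol) in PBS. Blood (10–20 μL) was drawn from the retro-orbital sinus at 0.6, 2, 3.5, 5.5, 8.7, 15 and 240 min and counted by liquid scintillation. PK was fitted by a two-compartment iv bolus model; n = 2 mice.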

[9] = Drug excretion in BALB/c mouse urinary bladder at 100ug, iv as bolus administration after 240 mins by liquid scintillation counting; format: ADME, organism-based; details: in vivo, 4 h; in short: as §2
[10] = Stability assessed as Streptomyces griseus pronase E-mediated compound degradation after 24 hrs by HPLC analysis; format: ADME
Bacillus anthracis [11] = assay: Bactericidal activity against encapsulated Bacillus anthracis 9602P assessed as reduction in colony forming units after 30 mins; format: functional; details: 0.5 h
[12] = Drug uptake in BALB/c mouse liver at 100 ug/ml, iv after 4 to 48 hrs by high resolution beta radiometric imaging analysis; format: ADME, organism-based; details: in vivo; in short: as §1
Bacillus anthracis [13] = assay: In vivo bactericidal activity against encapsulated Bacillus anthracis 9602P spores infected in mouse assessed as increase in time of survival at 20 ug/ml, sc administered for 15 mins to 48 hrs post infection measured for 15 days post dose; format: functional, organism-based
[14] = Ratio of drug level in kidney cortex to muscle in BALB/c mouse at 100 ug/ml, iv after 4 hrs by high resolution beta radiometric imaging analysis; format: ADME, organism-based; details: in vivo; in short: as §1
[15] = Stability assessed as trypsin (unknown origin)-mediated compound degradation after 24 hrs by HPLC analysis; format: ADME; details: human
Bacillus anthracis [16] = assay: Time required for 50 % bactericidal activity against germinating spore form of Bacillus anthracis 9602P at 10 ug/ml; format: functional
Bacillus anthracis [17] = assay: Time required for 50 % bactericidal activity against encapsulated Bacillus anthracis 9602P at 10 ug/ml; format: functional
[18] = Primary phase half life in BALB/c mouse at 100ug, iv as bolus administration by liquid scintillation counting; format: ADME, organism-based; details: in vivo; in short: as §2
Bacillus anthracis [19] = assay: Time required for 50 % bactericidal activity against nonencapsulated Bacillus anthracis 9602PR at 10 ug/ml; format: functional
Bacillus anthracis [20] = assay: Time required for 95 % bactericidal activity against encapsulated Bacillus anthracis 9602P at 10 ug/ml; format: functional
[21] = Plasma protein binding in CD1 mouse at 10 uM after 4 hrs by HPLC/MS/MS analysis; format: ADME, cell-free; details: read-out: PPB
In short: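 Binding was measured by equilibrium dialysis against CD-1 mouse plasma.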

Bacillus anthracis [22] = assay: In vivo bactericidal activity against encapsulated Bacillus anthracis 9602P spores infected in mouse assessed as increase in time of survival at 20 ug/ml, administered intranasally for 15 mins to 48 hrs post infection measured for 15 days post dose; format: functional, organism-based
[23] = Drug uptake in BALB/c mouse lungs at 20 ug/ml, administered intranasally up to 4 hrs by high resolution beta radiometric imaging analysis; format: ADME, Lung; details: in vivo, inhaled_or_intranasal
In short: (§3)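 BALB/c mice got 20 μg (5 μCi) tritiated compound intranasally. At 4, 30 and 48 h they were anaesthetised with halothane and frozen at −80 °C. Whole-body 20 μm sagittal cryosections were exposed 40 h on a high-resolution β-imager. Regional radioactivity was quantified as counts per mm2 per 40 h by image analysis.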

[24] = Drug uptake in BALB/c mouse nasopharyngeal duct at 20 ug/ml, administered intranasally at 4 hrs post dose by high resolution beta radiometric imaging analysis; format: ADME; details: in vivo, inhaled_or_intranasal; in short: as §3
[25] = Drug uptake in BALB/c mouse kidney cortex at 20 ug/ml, administered intranasally after 4 to 48 hrs by high resolution beta radiometric imaging analysis relative to iv dosing; format: ADME, organism-based; details: in vivo, inhaled_or_intranasal; in short: as §3
[26] = Stability assessed as chymotrypsin(unknown origin)-mediated compound degradation after 24 hrs by HPLC analysis; format: ADME; details: human
Bacillus anthracis [27] = assay: Bactericidal activity against nonencapsulated Bacillus anthracis 9602PR assessed as reduction in colony forming units after 30 mins; format: functional; details: 0.5 h
[28] = Terminal half life in BALB/c mouse at 100ug, iv as bolus administration by liquid scintillation counting; format: ADME, organism-based; details: in vivo; in short: as §2
[29] = Ratio of drug level in liver to muscle in BALB/c mouse at 100 ug/ml, iv after 4 hrs by high resolution beta radiometric imaging analysis; format: ADME, organism-based; details: in vivo; in short: as §1
Bacillus anthracis [30] = assay: Bactericidal activity against Bacillus anthracis 9602P non-germinated spores assessed as colony forming units at 10 ug/ml incubated for 30 mins followed by heating for 30 mins (reference value: 5.28 +/- 0.02 CFU); format: functional
Bacillus anthracis [31] = assay: Bactericidal activity against germinated spore form of Bacillus anthracis 9602P assessed as colony forming units after 30 mins; format: functional; details: 0.5 h
[32] = Stability assessed as chymotrypsin(unknown origin)-mediated compound degradation up to 3 mins by HPLC analysis; format: ADME; details: human, 0.05 h
[33] = Stability assessed as trypsin (unknown origin)-mediated compound degradation up to 3 mins by HPLC analysis; format: ADME; details: human, 0.05 h
[34] = Stability assessed as Streptomyces griseus pronase E-mediated compound degradation up to 3 mins by HPLC analysis; format: ADME; details: 0.05 h
[35] = Drug uptake in BALB/c mouse kidney deep medulla epithelial cells at 100 ug, iv after 4 hrs by avidin-peroxidase/HE staining based assay; format: ADME, organism-based, Epithelial cell; details: in vivo
[36] = Drug uptake in BALB/c mouse cortical convoluted tubule epithelial cells at 100 ug, iv after 4 hrs by avidin-peroxidase/HE staining based assay; format: ADME, organism-based, Epithelial cell; details: in vivo
[37] = Drug uptake in BALB/c mouse kidney cortex at 100 ug, iv after 4 hrs by avidin-peroxidase/HE staining based assay; format: ADME, organism-based; details: in vivo
[38] = Drug uptake in BALB/c mouse liver at 100 ug, iv after 4 hrs by avidin-peroxidase/HE staining based assay; format: ADME, organism-based; details: in vivo
Bacillus anthracis [39] = assay: Bactericidal activity against germinating spore form of Bacillus anthracis at 5 ug/ml; format: functional
[40] = Drug uptake in BALB/c mouse kupffer cells at 100 ug, iv after 4 hrs by avidin-peroxidase/HE staining based assay; format: ADME, organism-based; details: in vivo
[41] = Drug uptake in BALB/c mouse kidney deep medulla at 100 ug, iv after 4 hrs by avidin-peroxidase/HE staining based assay; format: ADME, organism-based; details: in vivo
Bacillus anthracis [42] = assay: Time required for 50 % bactericidal activity against germinating spore form of Bacillus anthracis 9602P at 20 ug/ml; format: functional
Bacillus anthracis [43] = assay: Time required for 50 % bactericidal activity against encapsulated Bacillus anthracis 9602P at 20 ug/ml; format: functional
Bacillus anthracis [44] = assay: Time required for 50 % bactericidal activity against nonencapsulated Bacillus anthracis 9602PR at 20 ug/ml; format: functional

CC(C)NC(=O)N[C@H](CNC(=O)N[C@@H](CCCCN)CNC(=O)N[C@H](CNC(=O)N[C@H](CNC(=O)N[C@@H](CCCCN)CNC(=O)N[C@H](CNC(=O)N[C@@H](CCCCN)CNC(=O)N[C@H](CCC(N)=O)C(C)C)Cc1c[nH]c2ccccc12)C(C)C)Cc1c[nH]c2ccccc12)C(C)C
Drug uptake [1]: Active | selectivity ratio [2]: 9.5 | Drug uptake [3]: 89% | Selectivity Index [4]: 8 | CC50 at 4 h [5]: 31.1 µg/mL (≈ 22.4 µM) | Selectivity Index [6]: 8 | Drug excretion [7]: 2% | Tmax [8]: <= 2 min | Drug excretion [9]: 2% | Stability [10]: Stable | EC50 (Bacillus anthracis [11]): 3.25 µg/mL (≈ 2.34 µM) | Drug uptake [12]: Active | Activity (Bacillus anthracis [13]): Active | Ratio [14]: 10 | Stability [15]: Stable | Time (Bacillus anthracis [16]): 60 s | Time (Bacillus anthracis [17]): 30 s | alphat1/2 [18]: 3 min | Time (Bacillus anthracis [19]): 35 s | Time (Bacillus anthracis [20]): <2 min | fraction unbound at 4 h, 10 µM [21]: 0.01 | Activity (Bacillus anthracis [22]): Active | Drug uptake [23]: Active | Drug uptake [24]: Active | Drug uptake [25]: 70% | Stability [26]: Stable | EC50 (Bacillus anthracis [27]): 6 µg/mL (≈ 4.32 µM) | beta t1/2 [28]: 1.65 h | Ratio [29]: 10 | Activity (Bacillus anthracis [30]): 5.26 CFU | EC50 (Bacillus anthracis [31]): 3.3 µg/mL (≈ 2.38 µM)

Ac-VKWVKWKV-NH2
Stability [32]: Unstable | Stability [33]: Unstable | Stability [34]: Unstable

CC(C)[C@@H](CCC(N)=O)NC(=O)NC[C@H](CCCCN)NC(=O)NC[C@H](Cc1c[nH]c2ccccc12)NC(=O)NC[C@H](CCCCN)NC(=O)NC[C@@H](NC(=O)NC[C@H](Cc1c[nH]c2ccccc12)NC(=O)NC[C@H](CCCCN)NC(=O)NC[C@@H](NC(=O)NCCSCC(=O)NCCNC(=O)CSCCNC(=O)N[C@H](CNC(=O)N[C@@H](CCCCN)CNC(=O)N[C@H](CNC(=O)N[C@H](CNC(=O)N[C@@H](CCCCN)CNC(=O)N[C@H](CNC(=O)N[C@@H](CCCCN)CNC(=O)N[C@H](CCC(N)=O)C(C)C)Cc1c[nH]c2ccccc12)C(C)C)Cc1c[nH]c2ccccc12)C(C)C)C(C)C)C(C)C
EC50 (Bacillus anthracis [11]): 0.5 µg/mL (≈ 0.169 µM) | Activity (Bacillus anthracis [13]): Active | Activity (Bacillus anthracis [22]): Active | EC50 (Bacillus anthracis [31]): 0.2 µg/mL (≈ 0.0678 µM)

CC(C)[C@@H](CNC(=O)N[C@@H](CCCCN)CNC(=O)N[C@H](CNC(=O)N[C@H](CNC(=O)N[C@@H](CCCCN)CNC(=O)N[C@H](CNC(=O)N[C@@H](CCCCN)CNC(=O)N[C@H](CCC(N)=O)C(C)C)Cc1c[nH]c2ccccc12)C(C)C)Cc1c[nH]c2ccccc12)NC(=O)CCCC[C@@H]1SC[C@@H]2NC(=O)N[C@@H]21
Drug uptake [35]: Active | Drug uptake [36]: Active | Drug uptake [37]: Active | Drug uptake [38]: Active | Activity (Bacillus anthracis [39]): 64.8% | Drug uptake [40]: Active | Drug uptake [41]: Active

CC(C)NC(=O)N[C@H](CNC(=O)N[C@@H](CCCCN)CNC(=O)N[C@H](CNC(=O)N[C@H](CCC(=O)N[C@@H](CCCCN)CNC(=O)N[C@H](CNC(=O)N[C@@H](CCCCN)CNC(=O)N[C@H](CCC(N)=O)C(C)C)Cc1c[nH]c2ccccc12)C(C)C)Cc1c[nH]c2ccccc12)C(C)C
EC50 (Bacillus anthracis [11]): 7 µg/mL (≈ 5.05 µM) | Time (Bacillus anthracis [42]): 120 s | Time (Bacillus anthracis [43]): 75 s | Time (Bacillus anthracis [44]): 45 s | EC50 (Bacillus anthracis [27]): 8.5 µg/mL (≈ 6.13 µM) | EC50 (Bacillus anthracis [31]): 10 µg/mL (≈ 7.21 µM)
